Measured values: ChEMBL document CHEMBL3856186, “Partial Activation and Inhibition of TRPV1 Channels by Evodiamine and Rutaecarpine, Two Major Components of the Fruits of Evodia rutaecarpa” (J Nat Prod, 2016)
Active and inactive are the calls of the source. The rule behind the calls is not given here.

Legend:
Format in all cases: cell-based
[1] = target: Transient receptor potential cation channel subfamily V member 1 (Rattus norvegicus) (UniProt O35433); experiment: Partial antagonist activity at rat TRPV1 expressed in HEK293 cells assessed as effect on capsaicin-induced inward current at 0.6 uM by whole-cell patch clamp method (reference value: -327.4 +/- 52.3 pA/pF)
In short: (§1)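 HEK293 cells transiently expressing rat TRPV1 (EGFP cotransfected) were patched in whole-cell mode 1 day post-transfection. Cells were held at −60 mV in Ca2+-containing standard bath (pH 7.4) at ~25 °C. Capsaicin-evoked peak current amplitude was quantified. Sigmoidal curve fitting gave EC50 or IC50 values.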

[2] = target: Transient receptor potential cation channel subfamily V member 1 (Rattus norvegicus) (UniProt O35433); experiment: Partial antagonist activity at rat TRPV1 expressed in HEK293 cells assessed as effect on capsaicin-induced inward current at 1 uM by whole-cell patch clamp method (reference value: -431 +/- 43.1 pA/pF); in short: as §1
[3] = target: Transient receptor potential cation channel subfamily V member 1 (Rattus norvegicus) (UniProt O35433); experiment: Agonist activity at rat TRPV1 channel expressed in HEK293 cells assessed as outward rectifying current at 10 uM and -60 mV holding potential by whole-cell patch-clamp method
In short: (§2)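 Rat TRPV1 cDNA and an EGFP reporter were cotransfected into HEK293 cells, with recording 1 day later. Whole-cell voltage clamp was run at room temperature (~25 °C) in standard bath (2 mM CaCl2, pH 7.4) with a KCl/MgATP/EGTA pipette solution. Steps from −100 to +100 mV (100 ms) gave I–V curves. Agonist was applied until desensitization, and peak current was scored. EC50 came from a sigmoidal fit.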

[4] = target: Transient receptor potential cation channel subfamily V member 1 (Rattus norvegicus) (UniProt O35433); experiment: Partial antagonist activity at rat TRPV1 expressed in HEK293 cells assessed as effect on capsaicin-induced inward current at 10 uM by whole-cell patch clamp method (reference value: -7 +/- 2.6 pA/pF); in short: as §1
[5] = target: Transient receptor potential cation channel subfamily V member 1 (Rattus norvegicus) (UniProt O35433); experiment: Partial antagonist activity at rat TRPV1 expressed in HEK293 cells assessed as effect on capsaicin-induced inward current at 0.6 uM by whole-cell patch clamp method (reference value: -[…] +/- […] pA/pF)
[6] = target: Transient receptor potential cation channel subfamily V member 1 (Rattus norvegicus) (UniProt O35433); experiment: Partial antagonist activity at rat TRPV1 expressed in HEK293 cells assessed as effect on capsaicin-induced inward current at 0.1 uM by whole-cell patch clamp method (reference value: -480.7 +/- 96.9 pA/pF); in short: as §1
[7] = target: Transient receptor potential cation channel subfamily V member 1 (Rattus norvegicus) (UniProt O35433); experiment: Partial antagonist activity at rat TRPV1 expressed in HEK293 cells assessed as effect on capsaicin-induced inward current at 0.1 uM by whole-cell patch clamp method (reference value: -151.2 +/- 33 pA/pF); in short: as §1
[8] = target: Transient receptor potential cation channel subfamily V member 1 (Rattus norvegicus) (UniProt O35433); experiment: Partial antagonist activity at rat TRPV1 expressed in HEK293 cells assessed as effect on proton-induced channel current at 1 uM and -60 mV holding potential co-treated with proton by whole-cell patch clamp method
In short: (§3)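 Proton-activated currents were recorded in rat TRPV1-expressing HEK293 cells held at −60 mV in whole-cell mode, with bath buffered to pH 6 with 10 mM MES, at ~25 °C. Peak current amplitude was the read-out.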

[9] = target: Transient receptor potential cation channel subfamily V member 1 (Rattus norvegicus) (UniProt O35433); experiment: Partial antagonist activity at rat TRPV1 expressed in HEK293 cells assessed as effect on capsaicin-induced inward current at 10 uM by whole-cell patch clamp method; in short: as §1
[10] = target: Transient receptor potential cation channel subfamily V member 1 (Rattus norvegicus) (UniProt O35433); experiment: Agonist activity at rat TRPV1 channel expressed in HEK293 cells assessed as induction of inward current at 10 uM and -60 mV holding potential by whole-cell patch-clamp method; in short: as §2
[11] = target: Transient receptor potential cation channel subfamily V member 1 (Rattus norvegicus) (UniProt O35433); experiment: Partial antagonist activity at rat TRPV1 expressed in HEK293 cells assessed as effect on capsaicin-induced inward current at 10 uM by whole-cell patch clamp method (reference value: -480.7 +/- 96.9 pA/pF); in short: as §1
[12] = target: Transient receptor potential cation channel subfamily V member 1 (Rattus norvegicus) (UniProt O35433); experiment: Partial antagonist activity at rat TRPV1 expressed in HEK293 cells assessed as inhibition of proton-induced channel current at 1 or 50 uM and -60 mV holding potential pretreated for 60 secs prior to proton-challenge by whole-cell patch clamp method (reference value: 185.1 +/- 38.6 pA/pF); in short: as §3
[13] = target: Transient receptor potential cation channel subfamily V member 1 (Rattus norvegicus) (UniProt O35433); experiment: Partial antagonist activity at rat TRPV1 expressed in HEK293 cells assessed as effect on capsaicin-induced inward current at 0.6 uM by whole-cell patch clamp method (reference value: -151.2 +/- 33 pA/pF); in short: as §1
[14] = target: Transient receptor potential cation channel subfamily V member 1 (Rattus norvegicus) (UniProt O35433); experiment: Partial antagonist activity at rat TRPV1 expressed in HEK293 cells assessed as effect on capsaicin current density at 10 uM pretreated for 180 sec followed by capsaicin addition at -60 mV holding potential in presence of extracellular calcium by whole-cell patch-clamp method (reference value: -327.4 +/- 52.3 pA/pF); in short: as §1
[15] = target: Transient receptor potential cation channel subfamily V member 1 (Rattus norvegicus) (UniProt O35433); experiment: Partial antagonist activity at rat TRPV1 expressed in HEK293 cells assessed as effect on capsaicin-induced inward current at 0.6 uM by whole-cell patch clamp method (reference value: -431 +/- 43.1 pA/pF); in short: as §1
[16] = target: Transient receptor potential cation channel subfamily V member 1 (Rattus norvegicus) (UniProt O35433); experiment: Partial antagonist activity at rat TRPV1 expressed in HEK293 cells assessed as effect on capsaicin-induced inward current at 0.1 uM by whole-cell patch clamp method (reference value: -431 +/- 43.1 pA/pF); in short: as §1
[17] = target: Transient receptor potential cation channel subfamily V member 1 (Rattus norvegicus) (UniProt O35433); experiment: Desensitization of rat TRPV1 expressed in HEK293 cells at 10 uM for 30 sec at -60 mV holding potential in presence of extracellular calcium by whole-cell patch clamp method; in short: as §2
[18] = target: Transient receptor potential cation channel subfamily V member 1 (Rattus norvegicus) (UniProt O35433); experiment: Partial antagonist activity at rat TRPV1 expressed in HEK293 cells assessed as effect on capsaicin-induced inward current at 10 uM by whole-cell patch clamp method (reference value: -[…] +/- […] pA/pF)
[19] = target: Transient receptor potential cation channel subfamily V member 1 (Rattus norvegicus) (UniProt O35433); experiment: Agonist activity at rat TRPV1 channel expressed in HEK293 cells assessed as reversal potential at 10 uM and -60 mV holding potential by whole-cell patch-clamp method; in short: as §2
[20] = target: Transient receptor potential cation channel subfamily V member 1 (Rattus norvegicus) (UniProt O35433); experiment: Partial antagonist activity at rat TRPV1 expressed in HEK293 cells assessed as desensitization of capsaicin-induced inward current at 10 uM and -60 mV holding potential pretreated for 60 secs prior to capsaicin-challenge in absence of calcium by whole-cell patch-clamp method
In short: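 Whole-cell clamp at −60 mV was done on rat TRPV1-transfected HEK293 cells (1 day) using a calcium-free bath (5 mM EGTA, no CaCl2, pH 7.4) at ~25 °C. Capsaicin-evoked peak current was measured.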

Chain of Transient receptor potential cation channel subfamily V member 1 (Rattus norvegicus) (O35433 whole entry): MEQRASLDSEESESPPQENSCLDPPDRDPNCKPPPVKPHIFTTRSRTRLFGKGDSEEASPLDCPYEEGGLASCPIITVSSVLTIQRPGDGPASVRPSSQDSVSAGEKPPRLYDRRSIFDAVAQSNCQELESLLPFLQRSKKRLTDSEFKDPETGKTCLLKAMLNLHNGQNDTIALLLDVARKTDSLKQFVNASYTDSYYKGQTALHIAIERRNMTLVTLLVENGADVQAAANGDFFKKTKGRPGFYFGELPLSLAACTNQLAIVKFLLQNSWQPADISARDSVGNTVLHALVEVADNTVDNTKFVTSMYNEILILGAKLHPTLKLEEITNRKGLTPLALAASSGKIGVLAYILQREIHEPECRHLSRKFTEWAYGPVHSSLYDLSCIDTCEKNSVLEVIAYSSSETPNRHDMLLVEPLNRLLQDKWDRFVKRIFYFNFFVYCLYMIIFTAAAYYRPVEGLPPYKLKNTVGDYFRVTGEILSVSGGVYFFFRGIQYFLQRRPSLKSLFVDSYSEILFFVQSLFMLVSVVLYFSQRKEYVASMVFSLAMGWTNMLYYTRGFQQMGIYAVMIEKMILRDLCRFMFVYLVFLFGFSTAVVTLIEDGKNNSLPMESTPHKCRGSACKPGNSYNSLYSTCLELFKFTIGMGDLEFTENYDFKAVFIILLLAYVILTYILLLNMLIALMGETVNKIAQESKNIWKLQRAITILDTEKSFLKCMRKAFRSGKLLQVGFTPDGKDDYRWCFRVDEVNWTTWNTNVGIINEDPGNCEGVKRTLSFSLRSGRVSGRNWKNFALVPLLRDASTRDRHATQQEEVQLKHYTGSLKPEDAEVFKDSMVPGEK

Activity [1]: -208 pA/pF | Activity [2]: -260 pA/pF | Activity [3]: Active | Activity [4]: -165 pA/pF | Activity [5]: -528 pA/pF | Activity [6]: -416 pA/pF | Activity [7]: -94.8 pA/pF | Activity [8]: -158 pA/pF | Activity [9]: -439 pA/pF | Activity [10]: Active | Activity [11]: -256 pA/pF | Activity [12]: -49.1 pA/pF | Activity [13]: -81.6 pA/pF | Activity [14]: -60.3 pA/pF | Activity [15]: -328 pA/pF | Activity [16]: -390 pA/pF | Activity [18]: -393 pA/pF | Activity [19]: 0 mV
SMILES: CN1c2ccccc2C(=O)N2CCc3c([nH]c4ccccc34)C21 (stereo not given)
Activity [17]: Active | Activity [20]: Active
